# Biofilm kill mix – mixtures killing C. albicans biofilm; C. albicans biofilm persisters + clotrimazole, fluorescence viability; primary screen in compound mixtures of four per well; inhibition, % at 7.6 µM; AID 1242; hit rate 0.02% among 120,000;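 active = inhibition above 30.3% in the primary screen of four-compound pools, then above 30% when the compound was retested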;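 note: compounds exposed to preformed 24 h biofilms for 48 h; 0% = untreated biofilm control and 100% = clotrimazole plus chlorhexidine kill blank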
#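 Test system: C. albicans CAF4-2 wild-type biofilms; buffer or medium: RPMI/MOPS medium, pH 7.0; schedule: 24 h biofilm formation, then 48 h compound exposure, 37 °C; detection: Alamar Blue fluorescence; measure: percent inhibition of biofilm viability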
# S1P3 antag – blocks the human S1P3 receptor. CHO S1P3 NFAT-BLA reporter, FRET fluorescence, antagonist mode. AID 485. Q99500. inhibition, % at 4.98 µM. hit rate 0.27% among 170,000;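 active = inhibition above the plate cutoff, the mean inhibition of test wells on that plate plus 3 SD, cut at about 28% in these data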;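 note: cells challenged with S1P at its EC80 of 0.8 µM; blue over green emission ratio from cleaved BLA substrate after 4 h stimulation; 0% = S1P-stimulated wells and 100% = unstimulated DMSO-only wells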
# TbHK1 inh – T. brucei hexokinase 1 inhibition; hit rate 0.11% among 220,000; inhibition, % at 10 µM; recombinant TbHK1, G6PDH-coupled NADH A340;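 active = inhibition of 50% or more in the single-dose primary screen; inactive = inhibition below 50%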
# S1P4 ag – activates the human S1P4 receptor | hit rate 0.35% among 220,000 | S1P4-expressing cell line, agonist reporter assay | activation, % at 4.98 µM | O95977; in the data active = activation above about 11%;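 note: 0% = DMSO vehicle and 100% = reference agonist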
# Target sequence (O95977 whole entry, looked up): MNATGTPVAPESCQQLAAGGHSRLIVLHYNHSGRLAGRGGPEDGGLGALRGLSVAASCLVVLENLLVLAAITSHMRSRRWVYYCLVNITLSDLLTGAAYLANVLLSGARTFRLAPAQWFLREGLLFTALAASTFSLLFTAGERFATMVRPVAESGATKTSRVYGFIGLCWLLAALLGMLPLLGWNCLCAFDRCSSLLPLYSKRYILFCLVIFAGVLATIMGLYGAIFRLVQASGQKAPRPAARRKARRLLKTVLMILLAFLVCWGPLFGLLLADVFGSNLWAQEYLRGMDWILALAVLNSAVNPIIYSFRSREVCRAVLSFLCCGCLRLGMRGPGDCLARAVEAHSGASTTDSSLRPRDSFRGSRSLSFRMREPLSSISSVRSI
# Dynein transport – dynein cargo transport inhibition; 3617.4 mouse cells, GR-EGFP nuclear translocation imaging; test concentration mostly 20 µM; stimulated with dexamethasone, 1 µM; active compounds read low; z-score, hits read low; hit rate 0.47% among 220,000;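 active = plate z-score of nuclear minus cytoplasmic receptor signal below a set negative limit, without overly bright fluorescence or cell loss, cut at about -3.5 in these data, passing the limit was not always enough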;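 note: z-score of nuclear minus cytoplasmic ring GR-EGFP intensity difference per well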
#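 Also added: dexamethasone, 1.0 µM final. Medium: tet-free, stripped-serum medium. Detection: fixed, Hoechst-stained cells imaged at 10x for EGFP. Read-out: nuclear-to-cytoplasmic GR-EGFP distribution per well. Times: induction 48 h, compound 1 h, agonist 30 min.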
# S1P4 antag – antagonists of human S1P4 receptor | O95977 | S1P4-expressing cells, antagonist mode, reporter read-out | inhibition, % at 4.98 µM | hit rate 0.26% among 220,000; in the data active = inhibition above about 29%;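 note: 0% = wells stimulated with agonist and 100% = vehicle wells without agonist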
# S1P4 agonist cf – confirmation of human S1P4 receptor agonists; hit rate 7% among 740; shares compounds with S1P4 ag; AID 1523; S1P4 agonist cell-based reporter assay; activation, % at 4.98 µM; in the data active = activation above about 12%;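 note: 0% = vehicle and 100% = full reference agonist response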
# S1P1 ag – activates human S1P1, counter-screen for S1P4 agonists; activation, % at 4.98 µM; AID 1563; shares compounds with S1P4 ag; hit rate 4% among 740; S1P1 agonist cell-based assay, activation; in the data active = activation above about 21%;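 note: 0% = vehicle wells and 100% = reference agonist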
# Numbers without * were called inactive; nt = not tested or not shown. Only some compounds are listed: those with a hit (about 1.3% of all), similar ones and a draw of the others.
SMILES,Biofilm kill mix,S1P3 antag,TbHK1 inh,S1P4 ag,Dynein transport,S1P4 antag,S1P4 agonist cf,S1P1 ag
CCOC(=O)c1c(C)[nH]c(C2=NNC(=Nc3ccc(OCC)cc3)SC2)c1C,14,-5,-18,-1,0.17,-12,nt,nt
CC1CCN(c2nc3nonc3nc2Nc2ccc(F)cc2)CC1,8,16,-17,4,0.11,6,nt,nt
COc1cc(/C=N/N=C/c2c[nH]c(=O)c(C#N)c2Nc2ccccc2)ccc1O,19,-14,-17,0,0.34,-15,nt,nt
CC12c3ccccc3C(c3ccccc31)C1C(=O)N(Cc3cccnc3)C(=O)[C@H]12 (stereo not given in full),21,11,-2,40*,-0.8,-1,-1,0
COC(=O)c1cc(C(=O)OC)cc(N2C(=O)CC(NNC(=O)c3ccc(C)cc3)C2=O)c1 (stereo not given),4,0,0,29*,0.036,-6,-2,-2
CN(NC(=O)Nc1ccc(Cl)cc1)c1ncc(C(F)(F)F)cc1Cl,nt,nt,2,-1,0.2,-5,nt,nt
C/C(CC(=O)Nc1ccc(OCc2ccccc2)cc1)=N\NC(=O)C(=O)Nc1cccc(C)c1,12,-17,4,19*,1.4,6,-2,-5
COc1ccc(C)cc1Nc1ccc(C(=O)O)cc1[N+](=O)[O-],10,-12,-13,0,-0.76,-6,nt,nt
O=C1c2cccc3cccc(c23)C(=O)N1Cc1cccnc1,8,-4,-36,0,-0.13,0,nt,nt
CC(C)N1CCN(Cc2cccs2)CC1CCO (stereo not given),15,-16,8,64*,2.5,8,-2,4
O=C(Nc1ccc2c(c1)C(=O)OC2)c1ccc(F)cc1F,-5,-17,-14,-2,3.3,-4,nt,nt
COc1ccc(N2CCN(C(=O)NCc3ccc(OC)c(Cl)c3)CC2)cc1,11,-23,2,16*,0.96,-4,-2,-11
Cn1c(CNc2ccc(F)cc2)nnc1SCC(=O)NNC(=O)Cc1ccccc1,3,-9,-2,16*,1.3,5,-2,0
COc1ccc(C(=O)NNS(=O)(=O)c2ccccc2)cc1,17,7,-1,0,0.024,-15,nt,nt
CCOC(=O)c1c(N)c(C#N)cn1-c1ccccc1,nt,13,2,-2,-0.29,-1,nt,nt
Cc1c(NC(=O)Cn2ccc([N+](=O)[O-])n2)c(=O)n(-c2ccccc2)n1C,nt,nt,-3,25*,1,-4,-1,-4
COc1ccc(-c2cc(C(=O)N/N=C/c3ccc(OC)c(COCC(F)(F)C(F)F)c3)c3ccccc3n2)c(OC)c1,nt,nt,-35,72*,-1.3,-9,-2,-7
CCOC(=O)c1cc2ccc(OC(=O)c3ccco3)cc2oc1=O,nt,-144,-6,149*,0.032,-156,84*,96*
CC(=O)Nc1ccc(NC(=O)c2oc3cc(C)c(C)cc3c2C)cc1,nt,-11,-17,12*,-0.56,-9,-2,-1
O=C(C1CC1)N1CCC(C(O)(c2ccccc2)c2ccccc2)CC1,nt,nt,-15,3,-0.73,14,nt,nt
Cn1cccc1/C=C1\Cc2ccccc2C1=O,24,6,5,2,-0.17,-23,nt,nt
COc1ccc(/C=N/NC(=O)Cn2nnc3ccccc32)cc1OC,10,0,-10,132*,0.12,-11,0,6
COC(C[C@@H]1O[C@@H]1C(=O)COCc1ccccc1)OC,14,nt,-6,nt,2.5,nt,nt,nt
CCOC(=O)c1c(C)[nH]c(N=Nc2ccc(OC)cc2)c1C,21,-1,-22,1,0.79,-3,nt,nt
O=[N+]([O-])c1ccc(N/N=C/c2c[nH]c3ccccc23)c(S(=O)(=O)Nc2ccc(Cl)cc2)c1,nt,nt,-16,-1,-2.6,-4,nt,nt
SMILES,Biofilm kill mix,S1P3 antag,TbHK1 inh,S1P4 ag,Dynein transport,S1P4 antag,S1P4 agonist cf,S1P1 ag
Cc1ccccc1CC1(CO)CCCN(C(=O)c2cc(Cl)ccc2F)C1 (stereo not given),9,-1,10,26*,1.9,4,-2,3
CCOC(=O)c1c(C)[nH]c(C2=NNC(=Nc3ccccc3)SC2)c1C,17,4,-26,62*,0.3,-5,-1,-4
CCCCCCc1cc2cc(C(N)=O)c(=N)oc2cc1O,nt,nt,5,10,-1.2,-22,nt,nt
CCOc1ccccc1OC(=O)c1cc2ccccc2oc1=O,8,-22,4,-2,1.3,16,nt,nt
CCOc1ccc(CCNC(=O)COC(=O)c2cccc(OC)c2O)cc1OCC,10,5,9,13*,1.4,-18,-3,-2
CCc1nc(SCC#N)c(C#N)cc1C,8,-10,-12,23*,0.35,-10,1,4
CCn1c(C)nc2cc(C(=O)N/N=C/c3cccc(O)c3O)ccc21,14,-3,-6,5,0.11,-5,nt,nt
O=C(NC(=S)Nc1ncc(Br)cc1Br)c1cncc(Br)c1,nt,nt,-2,-1,0.51,-1,nt,nt
CCOc1ccccc1NC(=O)CSc1ccc([N+](=O)[O-])cc1,3,-10,-2,-2,0.13,-24,nt,nt
CC1(C)CN2C(=O)c3ccccc3C2(C)S1 (stereo not given),24,6,-4,0,0.4,-3,nt,nt
O=C(Nc1ccc2c(c1)OCO2)C1CCN(S(=O)(=O)c2cccs2)CC1,nt,nt,-3,1,2,-1,nt,nt
CCOC(=O)n1ccc(C(=O)Nc2ccccc2F)n1,nt,-3,0,16*,-0.77,3,0,-9
COc1ccc(C(=O)NN)cc1,16,8,2,-1,-0.53,6,nt,nt
O=c1cc(CSc2nnc(Nc3ccccc3F)s2)nc2sccn12,6,3,-4,55*,-1.5,0,-2,-1
CCOCCCNS(=O)(=O)c1ccc(NC(=O)CN2C(=O)c3ccccc3C2=O)cc1,15,-10,4,1,-0.58,-21,nt,nt
CC/C(O)=C1\C(=O)CCCC1=NCc1nc2ccccc2[nH]1,13,8,11,209*,0.015,-10,-3,0
O=C(NCCC1=CCCCC1)C1CCN(C(=O)Cc2ccccc2)CC1,5,-2,-9,0,0.12,0,nt,nt
CCOc1ccc(/C(O)=C/C(=O)C(=O)Nc2ccc(S(=O)(=O)NC(C)=O)cc2)cc1,10,-4,-30,12*,0.17,-15,-1,-2
O=[N+]([O-])c1ccc(OCCO)c(P(=O)(c2ccccc2)c2ccccc2)c1,7,11,-12,155*,-0.38,-2,-2,-3
CC(C)Sc1n[nH]c(=O)n1-c1ccccc1,12,7,-1,1,-0.88,7,nt,nt
